Screening results as filed in PubChem.
Sampled rows, rich in hits. Any-hit rate of the full collection: about 3.7%.
KCNK9 inh: KCNK9 potassium channel inhibitors, primary screen, HEK293 cells, thallium flux | Potassium channel subfamily K member 9 (Homo sapiens), Q9NPC2 | FluxOR thallium flux fluorescence; hits give low values | B-score at 10 µM | actives 1.2% (n = 310,000);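 active means ratio B-score over 3 SD below the library mean, with starting fluorescence within 5 SD of its mean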;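 further: negative B-score means less thallium flux so channel inhibition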
hERG rescue: hERG rescue from dofetilide block, primary screen, cell-based, CHO-hERG, FluxOR thallium flux, dofetilide IC70; dofetilide IC70 present; activation (rescue from dofetilide block), less the hit threshold, % at 10 µM; actives 0.51% (n = 310,000);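 active means activation above the mean of controls blocked by dofetilide plus 5 SD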;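 further: thallium influx through hERG after potassium depolarization seen as dye fluorescence rise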
Kir21 block: inhibitors of mouse Kir2.1 inward-rectifier potassium channel; Inward rectifier potassium channel 2 (Mus musculus), P35561; HEK293-Kir2.1, FluxOR thallium flux fluorescence; hits give low values; B-score at 10 µM; actives 0.85% (n = 310,000); AID 1672, 2009;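 active means fluorescence ratio B-score at or below minus 3 SD of library scores, with starting-brightness B-score within 2 SD, cut at about -4.2 in these data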;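 further: channel flux triggered by added potassium and thallium sulfate stimulus; B-score of peak minus minimum fluorescence over baseline after thallium stimulus; more negative B-score means stronger Kir2.1 block with less thallium influx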
KCNQ1 block: inhibitors of human KCNQ1 channel, primary screen, cell-based, thallium flux, high-throughput; Potassium voltage-gated channel subfamily KQT member 1 (Homo sapiens), P51787; CHO-K1 KCNQ1, FluxOR thallium flux fluorescence; hits give high values; B-score at 10 µM; actives 1.3% (n = 310,000); AID 2642, 2010;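 active means compounds whose thallium flux B-score, printed positive for inhibition, exceeds three library SD while starting fluorescence stays within three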;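 further: channel opened by potassium depolarization with thallium stimulus after 20 min compound exposure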
KCNK3 inh: human KCNK3 channel inhibitors, primary screen, CHO cells, FluxOR thallium flux, B-score | Potassium channel subfamily K member 3 (Homo sapiens), O14649 | FluxOR fluorescence; hits give low values | B-score at 10 µM | actives 0.84% (n = 340,000) | AID 602410, 2012;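 active means B-score under library mean minus 4 SD, starting fluorescence ratio at most library mean plus 5 SD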;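 further: more negative B-score means stronger inhibition of thallium flux through KCNK3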
KCNQ1 act: potentiators or activators of KCNQ1 channel, primary screen, cell-based, thallium flux, high-throughput. AID 2648, 2010. Potassium voltage-gated channel subfamily KQT member 1 (Homo sapiens), P51787. B-score at 10 µM. CHO-K1 KCNQ1, thallium flux FluxOR fluorescence; hits give high values. actives 0.35% (n = 310,000);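 active means fluorescence ratio B-score, a plate-corrected score, at least three library SD, with initial intensity B-score within 5 SD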
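Test system: CHO-K1 cells stably expressing KCNQ1 / Medium: assay buffer / Also added: depolarizing K+/Tl+ stimulus, K2SO4 and Tl2SO4 each 12.5 mM in 5x stock / Incubation: 90 min dye loading and 20 min compound exposure, both at room temperature / Signal: thallium influx via FluxOR fluorescence, kinetic imaging / Evaluation: B score of baseline-normalized fluorescence ratio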
The depositor's hits bear a star; i = inactive; nt = no result given.

SMILES	KCNK9 inh	hERG rescue	Kir21 block	KCNQ1 block	KCNK3 inh	KCNQ1 act
COc1ccc(S(=O)(=O)Nc2cccc(-c3ccc(N4CCCCCC4)nn3)c2)c(OC)c1	i	-3	-0.88	i	i	i
CC(C)COCC(CN(Cc1ccccc1)c1ccccc1)N1CCCC1 (configuration not stated)	i	-17	-6.3*	i	i	i
Cc1ccc(C)c(C(C)NC(=S)NCc2ccc(F)cc2)c1 (configuration not stated)	i	-10	-0.35	i	i	i
CC(C)CN1C(=O)c2ccc(C(=O)Nc3ccccc3C(=O)O)cc2C1=O	i	-9	-0.32	i	i	i
CCOC(=O)c1c(NC(=S)NC)sc2c1CC(C)(C)SC2	i	44*	-0.59	i	i	71*
CC[n+]1c(C)sc2sc3ccccc3c21	i	-21	-0.02	i	nt	i
O=C(Nc1nnc(-c2ccc3c(c2)CCCC3)o1)c1ccccc1Cl	i	-3	0.37	i	i	12*
O=C1Nc2ccc(Cl)cc2[C@@](C#CC2CC2)(C(F)(F)F)O1	-8.7*	-8	-0.31	i	nt	i
N=c1n(CCN2CCCCC2)c2ccccc2n1CC(O)COc1ccccc1 (configuration not stated)	i	-5	-3.2	i	i	i
O=C(Nc1ccc(S(=O)(=O)N2CCCC2)cc1)c1cc(F)c(F)cc1Cl	i	-6	-0.54	i	i	i
CC1(C)CC(=O)C=C(c2cccc3c2sc2ccccc23)C1	nt	nt	nt	nt	i	nt
OCCNc1ncnc2c1c(-c1ccccc1)c(-c1ccccc1)n2Cc1ccco1	i	-20	0.61	i	i	i
CCOC(=O)C1C(=O)C=C(c2ccc([N+](=O)[O-])cc2)CC1c1ccccc1 (configuration not stated)	i	-17	0.06	6*	i	i
CS/C(=N/S(=O)(=O)c1ccc(C)cc1)c1ccccc1	i	-7	-10*	i	i	i
CCC(C(=O)NC1CCCC1)N(C(=O)Cn1nnc(-c2ccc(C)o2)n1)c1cccc(OC)c1 (configuration not stated)	i	-6	-0.07	i	i	i
CC1(C)SC(=S)N(/N=C/c2ccccc2)C1N(O)C(=O)Nc1ccc([N+](=O)[O-])cc1 (configuration not stated)	i	5.8*	-0.45	i	i	i
Cn1c(N)c(C(=O)COC(=O)CSc2ccc(Cl)cc2)c(=O)n(C)c1=O	i	-1	-0.2	i	i	i
OC(CNCC1CCCO1)Cn1c2ccc(Cl)cc2c2cc(Cl)ccc21 (configuration not stated)	i	-32	-5.4*	i	i	i
CC/C(C)=N/NC(=O)c1[nH]c2ccc(C)cc2c1-c1ccccc1	i	5.5*	-0.87	i	i	i
CCN(CC)c1ccc2nc3c4ccccc4c(=O)cc-3oc2c1	i	-2	-0.63	i	nt	i
NC(=O)c1nc(-c2cccs2)nc2c1[nH]c(=O)n2-c1ccc(F)cc1	i	-8	1	i	i	i
CCCSc1nc(C)cc(C)c1S(=O)(=O)c1ccccc1C	-7.5*	-2	-1.4	i	i	i
CCNC(=O)NC(=O)CSc1ccc(S(=O)(=O)N2CCCCC2)cn1	nt	nt	nt	nt	i	nt
O=C(O)C[C@@H](CNC(=O)COc1ccc2ccc(=O)oc2c1)c1ccc(Cl)cc1	i	-4	1.8	i	i	i
COc1ccc(C[C@H]2CN3C(=NC[C@@H]3C(C)C)N2CCNC(=O)c2ccc(C)c(Br)c2)cc1	i	-18	-6.5*	i	i	i
SMILES	KCNK9 inh	hERG rescue	Kir21 block	KCNQ1 block	KCNK3 inh	KCNQ1 act
C/C(=N\NC(=O)c1ccccc1O)c1ccc(Br)s1	i	5.4*	2.7	i	i	i
CCNc1nc(NC(C)C)nc(N(C#N)CCOc2ccc(Cl)cc2Cl)n1	-7.5*	-6	-1.3	i	-11*	i
CCn1nc(Cc2cccc3ccccc23)c(C#N)c1N	i	-7	0.78	i	i	i
Cc1ccc(S(=O)(=O)Nc2cc3c4c(c2)CCC(=O)N4CCC3)cc1	i	-14	-0.63	i	i	i
O=C(CSc1nc2c(cnn2-c2cccc(Cl)c2)c(=O)[nH]1)NCCC1=CCCCC1	nt	nt	nt	nt	i	nt
OCC1(CCCc2ccccc2)CCN(Cc2ccc(F)cc2)CC1	i	-6	-6.2*	i	i	i
CCOC(=O)c1c(CSc2ccccc2)n(C)c2ccc(O)c(CN3CCN(C)CC3)c12	i	-12	-4.9*	i	i	i
CC(C)(C)NC(=O)Cn1c(Cl)nc2ccccc21	i	-6	0.88	i	i	i
CCN(CC(=O)Nc1c(F)cccc1F)C(=O)COc1ccc2c(C)cc(=O)oc2c1	i	-8	1.1	i	i	i
CSc1ccc(OC2CCN(Cc3ccccc3)CC2)cc1	i	-17	-20*	i	i	i
CCCCOC(=S)NC(=O)c1sc2ccccc2c1Cl	i	31*	0.56	i	i	53*
Fc1ccc(NC(=S)Nc2nccs2)cc1	i	10*	1.3	i	i	i
CN1CCN(CCCNC(=O)c2ccc(/C=C3\Sc4ccccc4N(Cc4ccc(F)cc4)C3=O)cc2)CC1	i	-42	-0.43	6*	i	i
CCOC(=O)N1CCN(C(=O)C(=O)c2cn(CC(=O)N3CCCCCC3)c3ccccc23)CC1	i	-11	0.05	i	i	i
O=C(O)CCSc1nc2ccccc2s1	i	-2	-0.04	i	i	i
COc1ccccc1-c1nnc(SCC(=O)NNC(=O)c2ccccc2F)n1C	nt	nt	nt	nt	i	nt
CCOc1ccc(CC(=O)C2=C(N3CCOCC3)CC(C)(C)CC2=O)cc1OCC	i	0	-2.1	i	i	i
COC(=O)C1=C(C(=O)OC)[C@@H]2N(Cc3ccccc3)c3ccccc3[C@@]23C[C@@H](C(=O)OC)N(C(=O)c2cc(C)oc2C)C3=N1	i	0	0.58	i	i	i
O=c1[nH]c(NCCO)nnc1Cc1ccccc1	i	-3	-0.98	i	i	i
Cc1ccc(Oc2cc(NC(=O)CCCn3nc([N+](=O)[O-])c(Cl)c3C)cc([N+](=O)[O-])c2)cc1	i	-13	0.5	7*	i	i
CC(C)(C)c1nc(SCC(=O)NCc2ccco2)c2ccccc2n1	i	-5	-8*	i	i	i
CCCc1sc(N)nc1-c1ccc(Cl)cc1	i	-6	-4.3*	i	i	i
